ChEMBL document CHEMBL1146321, “Transformation of mu-opioid receptor agonists into biologically potent mu-opioid receptor antagonists” (Bioorg Med Chem, 2007)
Activity calls are given as the source filed them.

Legend:
Mus musculus [1] = test: Inhibition of morphine-induced antinociception in mouse at 2.38 ng, icv after 10 mins by hot plate test; assay type: functional
In short: (§1)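 Male mice received morphine 4 mg/kg sc, then test compound icv 5 min later. Hot plate at 55.0 °C; latency to hind-paw licking or shaking, baseline 15 s, cut-off 30 s, read 10 min after icv dosing. Results as %MPE. AD50 is the dose blocking 50% of morphine antinociception at 10 min; 95% confidence limits; n = 10–17 mice per point.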

Mu-type opioid receptor [2] = biological target: Mu-type opioid receptor (Rattus norvegicus, UniProt P33535); test: Displacement of [3H]DAMGO from mu opioid receptor in rat brain P2 synaptosome; assay type: tissue-based
[3] = biological target: Delta-type opioid receptor (Rattus norvegicus, UniProt P33533); test: Displacement of [3H]deltorphin 2 from delta opioid receptor in rat brain P2 synaptosome; assay type: tissue-based
[4] = biological target: Opioid receptors; mu & delta (Rattus norvegicus) (UniProt P33533+P33535); test: Selectivity for rat mu opioid receptor over rat delta opioid receptor; assay type: protein assay
Mu-type opioid receptor [5] = biological target: T1, Mu-type opioid receptor (Cavia porcellus, UniProt P97266); test: Agonist activity at mu opioid receptor in Hartley guinea pig intestine assessed as inhibition of electrically evoked myenteric plexus longitudinal muscle contractions; assay type: functional, tissue-based
In short: (§2)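 Isolated tissue in organ baths of balanced physiological salt buffer, pH 7.5: male Hartley guinea pig ileum myenteric plexus longitudinal muscle (μ) or single mouse vas deferens (δ). Agonist inhibition of electrically evoked contractions; IC50 (nM) from dose–response curves, mean ± SE of five to six separate tissue preparations.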

Mu-type opioid receptor [6] = biological target: T1, Mu-type opioid receptor; test: Antagonist activity at mu opioid receptor in Hartley guinea pig intestine assessed as inhibition of DAMGO-induced effect on myenteric plexus longitudinal muscle contractions; assay type: functional, tissue-based; settings: read-out: pA2 (converted)
[7] = biological target: T2, Delta-type opioid receptor (Mus musculus, UniProt P32300); test: Agonist activity at delta opioid receptor in mouse vas deferens assessed as inhibition of electrically evoked muscle contractions; assay type: functional, tissue-based; in short: as §2
[8] = biological target: T2, Delta-type opioid receptor; test: Antagonist activity at delta opioid receptor in mouse vas deferens assessed as inhibition of deltorphin 2-induced effect on muscle contractions; assay type: functional, tissue-based; settings: read-out: pA2 (converted)
[9] = Ratio of pA2 for delta opioid receptor in MVD to pA2 for mu opioid receptor in GPI; assay type: functional
Hippocampus = test: Inhibition of ethanol-induced frequency of spontaneous inhibitory post-synaptic currents in rat hippocampal neurons by patch clamp technique at 300 nM; assay type: functional
In short: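 Rat hippocampal slices (300 µm), held in oxygenated ACSF 60 min at room temperature. Whole-cell patch clamp of CA1 pyramidal cells at −70 mV. GABAA IPSCs isolated with 50 µM AP5 and 20 µM DNQX. Recording periods of 10 min each: baseline, then 60 mM EtOH, then compound in EtOH. n = 6 slices; paired t-tests.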

[10] = biological target: Mu-type opioid receptor (Cavia porcellus) (UniProt P97266); test: Agonist activity at mu opioid receptor in Hartley guinea pig intestine assessed as inhibition of electrically evoked myenteric plexus longitudinal muscle contractions at 10000 nM; assay type: functional, tissue-based
[11] = biological target: Delta-type opioid receptor (Mus musculus) (UniProt P32300); test: Agonist activity at delta opioid receptor in mouse vas deferens assessed as inhibition of electrically evoked muscle contractions at 10000 nM; assay type: functional, tissue-based
Mus musculus [12] = test: Inhibition of morphine-induced antinociception in mouse at 0.148 ng, icv after 10 mins by hot plate test; assay type: functional, organism-based; in short: as §1
Mus musculus [13] = test: Inhibition of morphine-induced spinal antinociception in intracerebroventricularly dosed mouse by tail-flick test; assay type: functional, organism-based
In short: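 Male mice given morphine 4 mg/kg sc, then compound icv 5 min later. Tail-flick latency measured to radiant heat, baseline 2–3 s, cut-off 8 s.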

T1 sequence (P97266 whole entry): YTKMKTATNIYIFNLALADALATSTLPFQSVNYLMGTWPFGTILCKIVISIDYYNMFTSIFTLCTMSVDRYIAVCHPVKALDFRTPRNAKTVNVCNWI
T2 sequence (P32300 whole entry): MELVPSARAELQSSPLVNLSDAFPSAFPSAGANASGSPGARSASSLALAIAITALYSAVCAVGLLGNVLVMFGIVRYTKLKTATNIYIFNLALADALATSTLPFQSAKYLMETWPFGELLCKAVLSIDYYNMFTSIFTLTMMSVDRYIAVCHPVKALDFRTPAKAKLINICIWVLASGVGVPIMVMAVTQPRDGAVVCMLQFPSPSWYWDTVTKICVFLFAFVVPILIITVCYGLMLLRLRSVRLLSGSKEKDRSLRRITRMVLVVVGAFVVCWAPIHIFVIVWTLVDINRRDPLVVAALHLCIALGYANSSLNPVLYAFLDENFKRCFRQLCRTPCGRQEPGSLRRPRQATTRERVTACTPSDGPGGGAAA
Delta-type opioid receptor (Mus musculus), sequence (P32300 whole entry): as above
Mu-type opioid receptor (Rattus norvegicus, UniProt P33535), sequence (P33535 whole entry): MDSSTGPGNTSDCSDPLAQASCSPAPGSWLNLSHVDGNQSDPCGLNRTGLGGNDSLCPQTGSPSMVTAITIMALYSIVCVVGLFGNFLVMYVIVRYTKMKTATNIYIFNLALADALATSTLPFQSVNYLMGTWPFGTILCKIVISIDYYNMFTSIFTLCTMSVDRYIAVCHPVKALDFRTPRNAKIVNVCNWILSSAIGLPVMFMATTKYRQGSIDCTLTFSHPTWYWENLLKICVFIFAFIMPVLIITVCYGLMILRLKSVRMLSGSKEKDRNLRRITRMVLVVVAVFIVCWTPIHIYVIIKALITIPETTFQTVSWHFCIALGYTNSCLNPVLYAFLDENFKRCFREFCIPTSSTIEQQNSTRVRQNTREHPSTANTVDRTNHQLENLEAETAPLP
Delta-type opioid receptor (Rattus norvegicus, UniProt P33533), sequence (P33533 whole entry): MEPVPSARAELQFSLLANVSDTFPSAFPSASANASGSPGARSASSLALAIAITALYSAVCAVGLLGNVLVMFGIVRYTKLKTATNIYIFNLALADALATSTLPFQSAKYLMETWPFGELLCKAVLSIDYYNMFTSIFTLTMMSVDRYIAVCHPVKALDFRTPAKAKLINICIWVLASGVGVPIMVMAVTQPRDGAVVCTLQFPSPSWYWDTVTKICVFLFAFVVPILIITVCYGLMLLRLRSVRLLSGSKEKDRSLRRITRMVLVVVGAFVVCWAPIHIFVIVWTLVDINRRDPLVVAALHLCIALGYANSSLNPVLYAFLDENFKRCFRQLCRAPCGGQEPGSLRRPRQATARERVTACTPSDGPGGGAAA
Opioid receptors; mu & delta (Rattus norvegicus), sequence (P33533 whole entry, looked up): as the sequence (P33533 whole entry) above
Opioid receptors; mu & delta (Rattus norvegicus), sequence (P33535 whole entry, looked up): as the sequence (P33535 whole entry) above
Mu-type opioid receptor (Cavia porcellus), sequence (P97266 whole entry): as the sequence (P97266 whole entry) above

SMILES | AD50 (Mus musculus [1]) | Ki (Mu-type opioid receptor [2]) | Ki [3] | Ratio Ki [4] | IC50 (Mu-type opioid receptor [5]) | Kb (Mu-type opioid receptor [6]) | IC50 [7] | Kb [8] | Ratio pA2 [9] | inhibition at 0.3 µM (Hippocampus) | inhibition [10] | inhibition [11] | Activity (Mus musculus [12]) | Activity (Mus musculus [13])
C=CCN1CC[C@]23c4c5ccc(O)c4O[C@H]2C(=O)CC[C@@]3(O)[C@H]1C5 [NALOXONE] | 2.38 ng | – | – | – | – | – | – | – | – | – | – | – | – | –
C=CCN[C@@H](Cc1c(C)cc(O)cc1C)C(=O)N1CCC[C@H]1C(=O)N[C@@H](Cc1c[nH]c2ccccc12)C(=O)N[C@@H](Cc1ccccc1)C(N)=O | – | 0.26 nM | 10.3 nM | 40 | > 10000 nM | 6.61 nM | > 10000 nM | 47.9 nM | 7.2 | 26% | 49% | 37.5% | – | –
C=CCN[C@@H](Cc1c(C)cc(O)cc1C)C(=O)N1CCC[C@H]1C(=O)N[C@@H](Cc1ccccc1)C(=O)N[C@@H](Cc1ccccc1)C(N)=O | – | 0.45 nM | 560 nM | 1240 | > 10000 nM | 2.57 nM | > 10000 nM | 479 nM | 186 | – | 49.3% | 42.8% | inactive | inactive
C=CCN[C@@H](Cc1ccc(O)cc1)C(=O)N1CCC[C@H]1C(=O)N[C@@H](Cc1ccccc1)C(=O)N[C@@H](Cc1ccccc1)C(N)=O | – | – | – | 57 | – | – | – | – | – | – | – | – | – | –
C=CCNC(=O)[C@H](Cc1ccccc1)NC(=O)[C@H](Cc1ccccc1)NC(=O)[C@@H]1CCCN1C(=O)[C@H](Cc1ccc(O)cc1)NCC=C | – | – | – | 6 | – | – | – | – | – | – | – | – | – | –
Cc1cc(O)cc(C)c1C[C@H](N)C(=O)N1CCC[C@H]1C(=O)N[C@@H](Cc1c[nH]c2ccccc12)C(=O)N[C@@H](Cc1ccccc1)C(N)=O | – | 0.054 nM | 5.6 nM | 104 | 0.27 nM | – | > 10000 nM | 2.51 nM | – | – | – | 21.6% | – | –
